The values below come from ChEMBL document CHEMBL2203050, “Synthesis, evaluation and structure-activity relationships of triazine dimers as novel antiviral agents” (Bioorg Med Chem Lett, 2012).

Each structure is given as a SMILES string. The source made the active and inactive calls. The rule behind the calls is not given here.

Data set [1] is described as follows: Cytotoxicity against human TZM-b1 cells. The class given is cell-based.
The subject of data set [2] is Human immunodeficiency virus 1. Description: Antiviral activity against HIV1 infected in human TZM-b1 cells. It is filed as functional, organism-based. Particulars: Human immunodeficiency virus 1, TZM-b1.
A short description of data set [3]: Selectivity index, ratio of CC50 for human TZM-b1 cells to EC50 for HIV1. The class given is toxicity, cell-based. Particulars: read-out: Ratio CC50/EC50.
Data set [4] relates to Human immunodeficiency virus 1. Briefly: Ratio of EC50 for HIV1 Ba-L harboring reverse transcriptase V106A mutant to EC50 for wild type HIV1 Ba-L. The class given is functional.
The subject of data set [5] is Human immunodeficiency virus 1. Briefly: Antiviral activity against HIV1 harboring reverse transcriptase VI829 L100I, K103N mutant. It is filed as functional, organism-based.
Data set [6] deals with Human immunodeficiency virus 1. Description: Antiviral activity against wild type HIV1 Ba-L. The class given is functional, organism-based. To be noted: Human immunodeficiency virus 1, Ba-L.
In data set [7] the test system is Human immunodeficiency virus 1. Description: Ratio of EC50 for HIV1 harboring reverse transcriptase VI829 L100I, K103N mutant to EC50 for wild type HIV1 VI829.
For data set [8], the system named is Human immunodeficiency virus 1. Briefly: Antiviral activity against HIV1 harboring reverse transcriptase VI829/Y181C mutant. It is filed as functional, organism-based.
The test system of data set [9] is Human immunodeficiency virus 1. Briefly: Antiviral activity against HIV1 Ba-L harboring reverse transcriptase V106A mutant. The class given is functional, organism-based. Particulars: Human immunodeficiency virus 1, Ba-L.
Data set [10] deals with Human immunodeficiency virus 1. Briefly: Ratio of EC50 for HIV1 harboring reverse transcriptase VI829/Y181C mutant to EC50 for wild type HIV1 VI829.
Data set [11] has as its system Human immunodeficiency virus 1. Briefly: Antiviral activity against HIV1 assessed as inhibition of viral p24 antigen production treated every 1 hr for 12 hrs by ELISA based time-of-drug addition assay. It is filed as functional, organism-based. An outline of the steps: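 TZM-bl cells (2 × 10⁴ per well) were infected with virus at 0.4 MOI, with or without compound, for 1 h. Unbound virus was washed off and fresh medium was added, with or without compound. Compound at 50–500 × EC₅₀ was then added each hour over 12 h. p24 was measured by in-house antigen-capture ELISA at 24 h, giving a single replication round. Cells plus medium and cells plus virus served as controls.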
(In general: ELISA stands for enzyme-linked immunosorbent assay.)

Data set [12] concerns Human immunodeficiency virus 1. Briefly: Antiviral activity against HIV1 harboring reverse transcriptase VI829 mutant. The class given is functional, organism-based.

On to `Cc1cc(C)c(Nc2nc(Nc3ccc(C#N)cc3)nc(Nc3ccc(Nc4nc(Nc5ccc(C#N)cc5)nc(Nc5c(C)cc(C)cc5C)n4)cc3)n2)c(C)c1`, for which the CC50 in data set [1] is above 100000 nM. Moreover, a half-maximal response in data set [2] (EC50) required 170 nM. In addition, the selectivity ratio in data set [3] is above 588.

`Cc1cc(C)c(Nc2ccnc(Nc3ccc(C#N)cc3)n2)c(C)c1` [DAPIVIRINE] returned a CC50 in data set [1] of 2880 nM. Further, the “Ratio EC50” value in data set [4] was 1.3; in data set [7] it was above 500; in data set [10], 5.4. The EC50 in data set [5] is above 1000 nM; in data set [6] it was 2 nM; in data set [8] it was 10.8 nM; in data set [9], 2.5 nM; in [12], 2 nM. Besides, the inhibition result in data set [11] was “Active”. Also, the selectivity ratio in data set [3] was 1440.

Usually CC50 stands for the concentration giving 50% cytotoxicity. Lower therefore signals harm at low concentration. For orientation: EC50 means the concentration needed to bring the measured effect to its halfway point. A low value points to higher potency in that assay.
